# Results: ChEMBL document CHEMBL3425479, “Discovery, synthesis, and molecular pharmacology of selective positive allosteric modulators of the δ-opioid receptor” (J Med Chem, 2015)
# Active and inactive are the calls of the source. The rule behind the calls is not given here.
# Target: T1, Delta-type opioid receptor (Homo sapiens, UniProt P41143)
# Details: CHO
# T1 sequence (P41143 whole entry): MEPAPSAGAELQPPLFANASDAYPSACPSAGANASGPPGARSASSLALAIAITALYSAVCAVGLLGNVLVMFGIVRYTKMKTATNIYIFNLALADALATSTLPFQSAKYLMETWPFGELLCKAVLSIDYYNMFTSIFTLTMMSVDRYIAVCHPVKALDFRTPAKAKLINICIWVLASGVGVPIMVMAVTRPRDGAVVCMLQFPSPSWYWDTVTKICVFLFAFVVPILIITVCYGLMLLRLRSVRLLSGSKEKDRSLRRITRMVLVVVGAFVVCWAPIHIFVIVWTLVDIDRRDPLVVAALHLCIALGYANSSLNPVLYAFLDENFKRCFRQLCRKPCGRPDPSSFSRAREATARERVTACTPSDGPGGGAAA
row,SMILES,pKA
1,C=CCN1C[C@H](C)N([C@H](c2ccc(C(=O)N(CC)CC)cc2)c2cccc(OC)c2)C[C@H]1C,6.38

# Target: T1, Delta-type opioid receptor
# Details: CHO
# Remark: another data set of the same source
row,SMILES,pKA
1,CN1CC[C@]2(c3cccc(O)c3)Cc3nc4ccccc4cc3C[C@H]2C1,8.4
2,C=CCN1C[C@H](C)N([C@H](c2ccc(C(=O)N(CC)CC)cc2)c2cccc(OC)c2)C[C@H]1C,7.7

# System: CHO
# Assay: Selectivity ratio of EC50 for human mu opioid receptor-1 expressed in CHO cells to EC50 for human delta opioid receptor-1 expressed in CHO cells
# Format: cell-based
# Details: not given
# Summary of the method: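 The δ/μ potency ratio is built from PAM-mode β-arrestin EC50 values in PathHunter CHO-OPRD1 and CHO-OPRM1 cells. […] Incubation was 90 min at room temperature with luminescence read-out.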
row,SMILES,Ratio EC50
1,CC1(C)CC(=O)C2=C(C1)OC1=C(C(=O)CC(C)(C)C1)C2c1ccc(OCc2ccccc2OC(F)F)cc1,15
2,CC1(C)CC(=O)C2=C(C1)OC1=C(C(=O)CC(C)(C)C1)C2c1ccc(OCc2ccccc2CO)cc1,10
3,CC1(C)CC(=O)C2=C(C1)OC1=C(C(=O)CC(C)(C)C1)C2c1ccc(OCc2ccccc2S(C)(=O)=O)cc1,6
4,CC1(C)CC(=O)C2=C(C1)OC1=C(C(=O)CC(C)(C)C1)C2c1ccc(OCc2ccccc2OC(F)(F)F)cc1,7
5,CC1(C)CC(=O)C2=C(C1)OC1=C(C(=O)CC(C)(C)C1)C2c1ccc(OCc2cccc(F)c2)cc1,7
6,Cc1cccc(COc2ccc(C3C4=C(CC(C)(C)CC4=O)OC4=C3C(=O)CC(C)(C)C4)cc2)c1,15
7,Cc1ccc(COc2ccc(C3C4=C(CC(C)(C)CC4=O)OC4=C3C(=O)CC(C)(C)C4)cc2)cc1,13
8,CC1(C)CC(=O)C2=C(C1)OC1=C(C(=O)CC(C)(C)C1)C2c1ccc(OCc2ccccc2)cc1,30

# Target: T1, Delta-type opioid receptor
# Assay: Agonist activity at human delta opioid receptor-1 expressed in CHO cells after 90 mins by beta-arrestin recruitment assay
# Format: cell-based
# Details: not given
# Summary of the method: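 PathHunter CHO cells (OPRD1 or OPRM1) plated overnight at 37 °C in F-12 with 10% FBS and 25 mM HEPES. […] Incubated 90 min at room temperature, then luminescence read 1 h after detection reagent.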
row,SMILES,Activity
1,CC1(C)CC(=O)C2=C(C1)OC1=C(C(=O)CC(C)(C)C1)C2c1ccc(OCc2ccccc2OC(F)F)cc1,inactive
2,CC1(C)CC(=O)C2=C(C1)OC1=C(C(=O)CC(C)(C)C1)C2c1ccc(OCc2ccccc2CO)cc1,inactive
3,CC1(C)CC(=O)C2=C(C1)OC1=C(C(=O)CC(C)(C)C1)C2c1ccc(OCc2ccccc2C(F)(F)F)cc1,inactive
4,CC1(C)CC(=O)C2=C(C1)OC1=C(C(=O)CC(C)(C)C1)C2c1ccc(OCc2ccccc2S(C)(=O)=O)cc1,inactive
5,CC1(C)CC(=O)C2=C(C1)OC1=C(C(=O)CC(C)(C)C1)C2c1ccc(OCc2ccccc2OC(F)(F)F)cc1,inactive
6,CC1(C)CC(=O)C2=C(C1)OC1=C(C(=O)CC(C)(C)C1)C2c1ccc(OCc2cccc(F)c2)cc1,inactive
7,Cc1cccc(COc2ccc(C3C4=C(CC(C)(C)CC4=O)OC4=C3C(=O)CC(C)(C)C4)cc2)c1,inactive
8,Cc1ccc(COc2ccc(C3C4=C(CC(C)(C)CC4=O)OC4=C3C(=O)CC(C)(C)C4)cc2)cc1,inactive
9,CC1(C)CC(=O)C2=C(C1)OC1=C(C(=O)CC(C)(C)C1)C2c1ccc(OCc2ccccc2)cc1,inactive
10,CC1(C)CC(=O)C2=C(C1)OC1=C(C(=O)CC(C)(C)C1)C2c1ccc(OCc2ccccc2Cl)cc1,inactive

# Target: Mu-type opioid receptor (Homo sapiens, UniProt P35372)
# Sequence (P35372 whole entry): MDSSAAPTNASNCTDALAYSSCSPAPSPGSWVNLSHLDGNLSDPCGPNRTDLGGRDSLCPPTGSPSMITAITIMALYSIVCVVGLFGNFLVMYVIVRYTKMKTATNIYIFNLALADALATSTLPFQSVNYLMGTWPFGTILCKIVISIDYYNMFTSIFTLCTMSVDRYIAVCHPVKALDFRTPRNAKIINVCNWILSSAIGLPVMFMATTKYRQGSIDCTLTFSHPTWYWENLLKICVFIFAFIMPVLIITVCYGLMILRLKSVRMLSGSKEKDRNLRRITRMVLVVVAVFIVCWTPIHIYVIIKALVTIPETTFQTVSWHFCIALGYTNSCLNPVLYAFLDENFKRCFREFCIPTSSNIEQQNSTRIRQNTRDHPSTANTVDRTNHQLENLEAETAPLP
# Assay: Positive allosteric modulation of human mu opioid receptor-1 expressed in CHO cells assessed as potentiation of endomorphin 1-induced response after 90 mins by beta-arrestin recruitment assay
# Format: cell-based
# Details: not given
SMILES,EC50,Emax
CC1(C)CC(=O)C2=C(C1)OC1=C(C(=O)CC(C)(C)C1)C2c1ccc(OCc2ccccc2OC(F)F)cc1,3000 nM,80%
CC1(C)CC(=O)C2=C(C1)OC1=C(C(=O)CC(C)(C)C1)C2c1ccc(OCc2ccccc2CO)cc1,10000 nM,112%
CC1(C)CC(=O)C2=C(C1)OC1=C(C(=O)CC(C)(C)C1)C2c1ccc(OCc2ccccc2C(F)(F)F)cc1,> 10000 nM,> 20%
CC1(C)CC(=O)C2=C(C1)OC1=C(C(=O)CC(C)(C)C1)C2c1ccc(OCc2ccccc2S(C)(=O)=O)cc1,5000 nM,42%
CC1(C)CC(=O)C2=C(C1)OC1=C(C(=O)CC(C)(C)C1)C2c1ccc(OCc2ccccc2OC(F)(F)F)cc1,2000 nM,111%
CC1(C)CC(=O)C2=C(C1)OC1=C(C(=O)CC(C)(C)C1)C2c1ccc(OCc2cccc(F)c2)cc1,7000 nM,182%
Cc1cccc(COc2ccc(C3C4=C(CC(C)(C)CC4=O)OC4=C3C(=O)CC(C)(C)C4)cc2)c1,3000 nM,120%
Cc1ccc(COc2ccc(C3C4=C(CC(C)(C)CC4=O)OC4=C3C(=O)CC(C)(C)C4)cc2)cc1,4000 nM,65%
CC1(C)CC(=O)C2=C(C1)OC1=C(C(=O)CC(C)(C)C1)C2c1ccc(OCc2ccccc2)cc1,6000 nM,130%
CC1(C)CC(=O)C2=C(C1)OC1=C(C(=O)CC(C)(C)C1)C2c1ccc(OCc2ccccc2Cl)cc1,> 10000 nM,> 100%

# Target: T1, Delta-type opioid receptor
# Assay: Partial agonist activity at human delta opioid receptor expressed in CHO cells after 1 hr by [35S]GTPgammaS binding assay relative to SNC80
# Format: functional, cell-based
# Details: not given
row,SMILES,Activity
1,CN1CC[C@]2(c3cccc(O)c3)Cc3nc4ccccc4cc3C[C@H]2C1,84%

# Target: T1, Delta-type opioid receptor
# Details: CHO
# Remark: another data set of the same source
row,SMILES,pKA
1,C=CCN1C[C@H](C)N([C@H](c2ccc(C(=O)N(CC)CC)cc2)c2cccc(OC)c2)C[C@H]1C,7.7

# Target: T1, Delta-type opioid receptor
# Details: CHO
# Remark: another data set of the same source
row,SMILES,log(activity)
1,C=CCN1C[C@H](C)N([C@H](c2ccc(C(=O)N(CC)CC)cc2)c2cccc(OC)c2)C[C@H]1C,0.66

# System: CHO
# Assay: Induction of ERK1 phosphorylation in delta receptor deficient CHO cells
# Format: cell-based
# Details: Cricetulus griseus
# Summary of the method: (§1)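 Parental CHO cells lacking δ receptor, test compound added alone. Cells serum-starved overnight in DMEM, then stimulated at 37 °C. Phospho-ERK1/2 measured in lysates by AlphaScreen SureFire. Basal in serum-free medium was set as 0% and 10% serum response as 100%.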
row,SMILES,Activity
1,Cc1ccccc1COc1ccc(C2C3=C(CC(C)(C)CC3=O)OC3=C2C(=O)CC(C)(C)C3)cc1,inactive

# System: CHO
# Assay: Induction of ERK2 phosphorylation in delta receptor deficient CHO cells
# Format: cell-based
# Details: Cricetulus griseus
# Summary of the method: as §1
row,SMILES,Activity
1,Cc1ccccc1COc1ccc(C2C3=C(CC(C)(C)CC3=O)OC3=C2C(=O)CC(C)(C)C3)cc1,inactive

# System: not listed separately
# Assay: Solubility of the compound in HBSS/HEPES/FBS assessed as particulate matter formation at >3 uM by nephelometric analysis
# Format: physicochemical
# Details: buffer
row,SMILES,solubility
1,CC1(C)CC(=O)C2=C(C1)OC1=C(C(=O)CC(C)(C)C1)C2c1ccc(OCc2ccccc2Br)cc1,Insoluble
2,Cc1ccccc1COc1ccc(C2C3=C(CC(C)(C)CC3=O)OC3=C2C(=O)CC(C)(C)C3)cc1,Insoluble

# Target: T1, Delta-type opioid receptor
# Details: CHO
# Remark: another data set of the same source
row,SMILES,pKA
1,CN1CC[C@]2(c3cccc(O)c3)Cc3nc4ccccc4cc3C[C@H]2C1,7.6
2,C=CCN1C[C@H](C)N([C@H](c2ccc(C(=O)N(CC)CC)cc2)c2cccc(OC)c2)C[C@H]1C,7.7

# Target: T1, Delta-type opioid receptor
# Details: CHO
# Remark: another data set of the same source
row,SMILES,log(activity)
1,C=CCN1C[C@H](C)N([C@H](c2ccc(C(=O)N(CC)CC)cc2)c2cccc(OC)c2)C[C@H]1C,0.86

# Target: T1, Delta-type opioid receptor
# Details: CHO
# Remark: another data set of the same source
row,SMILES,log(activity)
1,CN1CC[C@]2(c3cccc(O)c3)Cc3nc4ccccc4cc3C[C@H]2C1,0.22
2,C=CCN1C[C@H](C)N([C@H](c2ccc(C(=O)N(CC)CC)cc2)c2cccc(OC)c2)C[C@H]1C,1.06

# Target: T1, Delta-type opioid receptor
# Assay: Positive allosteric modulation of human delta opioid receptor-1 expressed in CHO cells assessed as potentiation of leu-enkephalin-induced response after 90 mins by beta-arrestin recruitment assay
# Format: cell-based
# Details: not given
row,SMILES,EC50
1,CC1(C)CC(=O)C2=C(C1)OC1=C(C(=O)CC(C)(C)C1)C2c1ccc(OCc2ccccc2OC(F)F)cc1,200 nM
2,CC1(C)CC(=O)C2=C(C1)OC1=C(C(=O)CC(C)(C)C1)C2c1ccc(OCc2ccccc2CO)cc1,1000 nM
3,CC1(C)CC(=O)C2=C(C1)OC1=C(C(=O)CC(C)(C)C1)C2c1ccc(OCc2ccccc2C(F)(F)F)cc1,> 10000 nM
4,CC1(C)CC(=O)C2=C(C1)OC1=C(C(=O)CC(C)(C)C1)C2c1ccc(OCc2cccc(Cl)c2Cl)cc1,100 nM
5,CC1(C)CC(=O)C2=C(C1)OC1=C(C(=O)CC(C)(C)C1)C2c1ccc(OCc2ccc(F)cc2)cc1,100 nM
6,CC1(C)CC(=O)C2=C(C1)OC1=C(C(=O)CC(C)(C)C1)C2c1ccc(OCc2ccccc2S(C)(=O)=O)cc1,900 nM
7,CC1(C)CC(=O)C2=C(C1)OC1=C(C(=O)CC(C)(C)C1)C2c1ccc(OCc2ccccc2OC(F)(F)F)cc1,300 nM
8,CC1(C)CC(=O)C2=C(C1)OC1=C(C(=O)CC(C)(C)C1)C2c1ccc(OCc2cccc(F)c2)cc1,1000 nM
9,Cc1cccc(COc2ccc(C3C4=C(CC(C)(C)CC4=O)OC4=C3C(=O)CC(C)(C)C4)cc2)c1,200 nM
10,Cc1ccc(COc2ccc(C3C4=C(CC(C)(C)CC4=O)OC4=C3C(=O)CC(C)(C)C4)cc2)cc1,300 nM
11,CC1(C)CC(=O)C2=C(C1)OC1=C(C(=O)CC(C)(C)C1)C2c1ccc(OCc2ccccc2Br)cc1,50 nM
12,CC1(C)CC(=O)C2=C(C1)OC1=C(C(=O)CC(C)(C)C1)C2c1ccc(OCc2ccccc2F)cc1,100 nM
13,CC1(C)CC(=O)C2=C(C1)OC1=C(C(=O)CC(C)(C)C1)C2c1ccc(OCc2ccccc2Cl)cc1,300 nM

# System: not listed separately
# Assay: Solubility of the compound in phosphate buffered saline assessed as particulate matter formation at >1 uM by nephelometric analysis
# Format: physicochemical
# Details: buffer
row,SMILES,solubility
1,CC1(C)CC(=O)C2=C(C1)OC1=C(C(=O)CC(C)(C)C1)C2c1ccc(OCc2ccccc2Br)cc1,Insoluble
2,Cc1ccccc1COc1ccc(C2C3=C(CC(C)(C)CC3=O)OC3=C2C(=O)CC(C)(C)C3)cc1,Insoluble

# Target: T1, Delta-type opioid receptor
# Details: CHO
# Remark: another data set of the same source
row,SMILES,log(activity)
1,CN1CC[C@]2(c3cccc(O)c3)Cc3nc4ccccc4cc3C[C@H]2C1,0.67
2,C=CCN1C[C@H](C)N([C@H](c2ccc(C(=O)N(CC)CC)cc2)c2cccc(OC)c2)C[C@H]1C,0.56

# System: CHO
# Assay: Effect on delta receptor deficient CHO cells assessed as inhibition of cAMP accumulation
# Format: functional, cell-based
# Details: Cricetulus griseus
# Summary of the method: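 Parental CHO cells lacking δ receptor, test compound added alone. Cells in HBSS + 25 mM HEPES + 0.05% BSA, 2000 cells/well, with forskolin at 2 μM final. Incubated 45 min at rt. cAMP measured by TR-FRET (665/615 nm ratio) against a cAMP standard curve run alongside.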
row,SMILES,Activity
1,Cc1ccccc1COc1ccc(C2C3=C(CC(C)(C)CC3=O)OC3=C2C(=O)CC(C)(C)C3)cc1,inactive
